Active and inactive are the calls of the source.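 Rule for the calls, unless noted: active = inhibition at or above 50% at 10 µM; inactive = inhibition below 50%.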
What was measured:
[1] = inhibitors of TNFa-induced NFkB p65 translocation, primary screen, imaging, HUVEC, MLSMR starter and 10KST1 sets (AID 438;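 active = inhibition above 20% together with a positive visual image hit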;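 note: compound added about 3h40 before a 20 min TNFalpha stimulation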;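 for inhibition: signal is the nuclear over cytoplasmic p65 intensity ratio per well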); settings: HUVEC TNFa-induced p65 nuclear translocation; cell count: measured here: nuclei count (cytotoxicity indicator), at 2.08 µM; inhibition: at 2 µM, stronger effect = higher value, 0% TNFa-plus-vehicle, 100% no-TNFa wells
[2] = inhibitors of mutant huntingtin aggregation, primary screen, imaging, exon1htt(103Q)mCFP cells, high-content imaging (AID 483;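 active = visual image review flags a hit and inhibition of aggregation exceeds 20%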;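 note: compound exposure lasted 3 days before fixation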;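 for nuclei count: percent of the per-plate median nuclei count of sample wells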); settings: exon1htt(103Q)mCFP cell line, aggregate imaging, at 2 µM; inhibition of aggregation: stronger effect = higher value; nuclei count: measured here: cell count, toxicity
[3] = inhibitors of E-selectin induction by TNFa, primary screen, imaging, HUVEC, immunofluorescence, MLSMR starter and 10KST1 sets (AID 487;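 active = visually confirmed hit in the image check and inhibition above 20%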;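 for inhibition: signal is fraction of cell area covered by stained E-selectin grains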;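 for nuclei count: 100% = median nuclei count of all wells on the same plate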); settings: HUVEC TNFalpha-induced E-selectin immunofluorescence imaging, at 2 µM; inhibition: stronger effect = higher value; nuclei count: measured here: cell number, toxicity
[4] = biological target: Voltage-gated potassium channel subunit beta-2 (Rattus norvegicus) (UniProt P62483); test: KvBeta enzyme negative modulators, primary screen, biochemical, NADPH fluorescence (AID 622;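 active = fluorescence slope higher than the sample average by over 3 SD, cut at about -0.22 in these data, passing the limit was not always enough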;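 note: slope of raw intensity against log time taken from 70 to 1610 s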); settings: recombinant KvBeta, 4-cyanobenzaldehyde reduction, at 10 µM, stronger effect = higher value
Sequence of Voltage-gated potassium channel subunit beta-2 (Rattus norvegicus) (P62483 whole entry, looked up): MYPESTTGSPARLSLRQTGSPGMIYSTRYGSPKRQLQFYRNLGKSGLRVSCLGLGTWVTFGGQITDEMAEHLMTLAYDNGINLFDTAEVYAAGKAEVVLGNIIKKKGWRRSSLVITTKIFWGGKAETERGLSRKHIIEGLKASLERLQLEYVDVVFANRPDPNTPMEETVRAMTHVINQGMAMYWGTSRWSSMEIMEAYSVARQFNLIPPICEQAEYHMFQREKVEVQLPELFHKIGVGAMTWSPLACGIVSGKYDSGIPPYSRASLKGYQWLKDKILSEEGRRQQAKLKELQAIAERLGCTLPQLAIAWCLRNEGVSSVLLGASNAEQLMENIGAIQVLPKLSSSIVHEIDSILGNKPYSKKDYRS

[5] = biological target: Voltage-gated potassium channel subunit beta-2 (Rattus norvegicus) (UniProt P62483); test: KvBeta positive modulators, primary screen, biochemical, NADPH fluorescence (AID 623;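 active = NADPH fluorescence slope more negative than the mean of all samples by about 3 SD, 99.7% confidence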;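 note: fluorescence intensity change per second fitted from 20 to 320 s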); settings: Recombinant KvBeta, NADPH fluorescence decrease slope, 10 min; at 10 µM; stronger effect = lower value
[6] = biological target: Muscarinic acetylcholine receptor M4 (Homo sapiens) (UniProt P08173); test: compounds altering M4/GIRK thallium flux, either direction, primary screen, M4 allosteric agonist project, cell-based, HEK293 M4/GIRK, BTC-AM (AID 625;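 active = fluorescence slope after compound addition differing from the mean of all tested samples at 99.7% confidence, mostly higher but some lower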;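 note: thallium influx through GIRK channels coupled to M4 in HEK293 cells with BTC-AM dye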); settings: at 10 µM, actives lie on both sides
Sequence of Muscarinic acetylcholine receptor M4 (Homo sapiens) (P08173 whole entry, looked up): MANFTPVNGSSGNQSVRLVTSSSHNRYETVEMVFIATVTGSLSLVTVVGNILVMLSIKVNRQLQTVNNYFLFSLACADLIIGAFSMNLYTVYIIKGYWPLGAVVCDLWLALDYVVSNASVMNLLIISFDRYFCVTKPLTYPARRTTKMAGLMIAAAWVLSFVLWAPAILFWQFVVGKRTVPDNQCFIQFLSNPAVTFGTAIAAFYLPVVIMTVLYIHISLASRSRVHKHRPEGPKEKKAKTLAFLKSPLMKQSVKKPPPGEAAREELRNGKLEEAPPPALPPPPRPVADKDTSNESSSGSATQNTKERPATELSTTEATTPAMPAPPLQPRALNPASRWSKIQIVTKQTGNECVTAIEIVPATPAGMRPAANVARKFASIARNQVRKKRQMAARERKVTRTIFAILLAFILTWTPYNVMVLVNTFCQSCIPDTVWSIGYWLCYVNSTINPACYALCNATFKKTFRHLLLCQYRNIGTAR
Procedure, shortened: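 Material: M4/GIRK1/GIRK2 stable HEK293 cell line. Medium: pH 7.3 thallium assay buffer. Dosing: single compound concentration, 10 µM final. Schedule: 1 h dye loading, 2 min kinetic read. Measured by: kinetic fluorescence with BTC-AM dye. Read-out: post-addition slope, 15–24 s, of baseline-normalized fluorescence. Benchmarks: carbachol and DMSO controls.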

[7] = inhibitors of Sendai virus-induced IRF3 signaling, primary screen, TLR/RLR signaling modifier project, cell-based, Sendai virus stimulus, luciferase, 10K MLSCN set (AID 602276); settings: HEK293 RL24 IRF3 luciferase reporter, at 10 µM, stronger effect = higher value;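 note: firefly luciferase from ISG56 promoter only with Renilla not read in this screen; 0% = Sendai virus plus DMSO and 100% = medium plus DMSO without virus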
[8] = inhibitors of poly I:C-induced TLR3 signaling, primary screen, cell-based, poly I:C stimulus, luciferase, 10K MLSCN set (AID 602277;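 active = inhibition of the reporter signal at or above 50%; inactive = inhibition below 50%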); settings: HEK293-TLR3 RL24 IRF3 luciferase reporter, at 10 µM, stronger effect = higher value

| SMILES | cell count [1] | inhibition [1] | inhibition of aggregation [2] | nuclei count [2] [%] | inhibition [3] | nuclei count [3] [%] | fluorescence slope [4] | NADPH fluorescence slope [5] | fluorescence slope [6] | inhibition [7] | inhibition [8] |
| --- | --- | --- | --- | --- | --- | --- | --- | --- | --- | --- | --- |
| COc1ccccc1CNC(=O)CCn1c(=O)[nH]c2ccsc2c1=O | 504 | 1.1% (inactive) | 6.6% (inactive) | 111 | 9.6% (inactive) | 110 | -0.266 (inactive) | -3e-05 (inactive) | 0.0062 (inactive) | 16.6% (inactive) | -5.76% (inactive) |
| O=C(NCCN1CCOCC1)c1ccc2c(c1)N(Cc1ccccc1)C(=O)CS2 | 773 | -9.5% (inactive) | -8.5% (inactive) | 102 | 20.7% (inactive) | 105 | -0.564 (inactive) | 2e-05 (inactive) | 0.00419 (inactive) | -1.65% (inactive) | 8.57% (inactive) |
| CCn1c2ccccc2c2cc(NC(=O)Cc3ccc(S(=O)(=O)N4CCOCC4)s3)ccc21 | 343 | -0.2% (inactive) | 29.4% (inactive) | 115 | -10.9% (inactive) | 109 | -0.502 (inactive) | 1e-05 (inactive) | 0.00333 (inactive) | 25.9% (inactive) | 26.4% (inactive) |
| COCc1[nH]nc2c1C(C1C=CCCC1)C(C#N)=C(N)O2 (stereo not drawn) | 463 | 5.7% (inactive) | -1.8% (inactive) | 110 | -76.2% (inactive) | 120 | -0.464 (inactive) | -6.2e-05 (inactive) | 0.00521 (inactive) | 16.7% (inactive) | 31.6% (inactive) |
| COc1cccc(OC)c1C(=O)N1CCOCC1 | 505 | -7.7% (inactive) | 7.2% (inactive) | 103 | -105% (inactive) | 126 | -0.536 (inactive) | -3.1e-05 (inactive) | 0.00602 (inactive) | 17.5% (inactive) | 25.3% (inactive) |
| O=C(CP(=O)(c1ccccc1)c1ccccc1)N1CCCCC1 | 378 | 6.6% (inactive) | -16% (inactive) | 105 | -29.8% (inactive) | 107 | -0.528 (inactive) | -1.9e-05 (inactive) | 0.00576 (inactive) | 18% (inactive) | 22.1% (inactive) |
| CCOC(=O)N1CCC(NC(=O)CCc2c(C)nc3c(c(C)nn3C(C)(C)C)c2C)CC1 | 650 | 2.6% (inactive) | 7.1% (inactive) | 138 | -8.7% (inactive) | 106 | -0.397 (inactive) | 3.3e-05 (inactive) | 0.00517 (inactive) | 11% (inactive) | -3.64% (inactive) |
| CNC(=O)CC(C(=O)O)c1ccc(OCC(C)C)cc1 (stereo not drawn) | 611 | -1.5% (inactive) | -15.2% (inactive) | 114 | 13.6% (inactive) | 103 | -0.562 (inactive) | -8.4e-05 (inactive) | 0.00333 (inactive) | 9.55% (inactive) | 16.9% (inactive) |
| O=C(O)CCc1ccc(-c2cccs2)n1NC(=O)c1ccco1 | 719 | 3.6% (inactive) | -10.1% (inactive) | 107 | -93.6% (inactive) | 132 | -0.463 (inactive) | 1.5e-05 (inactive) | 0.00473 (inactive) | 20.8% (inactive) | 17.9% (inactive) |
| O=C(CNS(=O)(=O)c1ccc(Br)s1)N1CCCC1 | 367 | 3.7% (inactive) | -1% (inactive) | 93.3 | -164% (inactive) | 101 | -0.636 (inactive) | -9.6e-06 (inactive) | 0.00369 (inactive) | 21.1% (inactive) | 25.7% (inactive) |
| CCOc1ccc(NC(=O)CN(C)S(=O)(=O)c2cccs2)cc1 | 650 | -12% (inactive) | -4.9% (inactive) | 104 | -22.6% (inactive) | 113 | -0.587 (inactive) | -3.3e-05 (inactive) | 0.00617 (inactive) | -60.5% (inactive) | -62.8% (inactive) |
| C=CCOc1ccc(/C(O)=C2\C(=O)C(=O)N(CCOC)C2c2cccnc2)cc1 (stereo not drawn) | 640 | 3.4% (inactive) | 14.8% (inactive) | 105 | 4% (inactive) | 101 | -0.336 (inactive) | -4.4e-05 (inactive) | 0.00592 (inactive) | 6.88% (inactive) | 15.7% (inactive) |
| O=C(Cn1nnc(-c2cccc(C(F)(F)F)c2)n1)NC(=O)NCc1ccco1 | 323 | 19.4% (inactive) | -17% (inactive) | 100 | 24.1% (inactive) | 101 | -0.44 (inactive) | -0.000353 (inactive) | 0.00673 (inactive) | -0.353% (inactive) | 5.76% (inactive) |
| COc1nc(N2CCOCC2)nc(-n2cccc2)n1 | 534 | -4.1% (inactive) | 3% (inactive) | 99.6 | 52.3% (inactive) | 80.1 | -0.547 (inactive) | -7.1e-05 (inactive) | 0.00492 (inactive) | 2.29% (inactive) | 4.71% (inactive) |
| O=C(Nc1ccc2nn(-c3ccccc3)nc2c1)c1ccc(Br)o1 | 355 | -1.7% (inactive) | 9.1% (inactive) | 106 | 6.4% (inactive) | 101 | -0.213 (inactive) | -2.9e-05 (inactive) | 0.00781 (inactive) | -22.8% (inactive) | -70.4% (inactive) |
| CCC(=O)N1CCc2cc(S(=O)(=O)CCC(=O)Nc3nc(C)cs3)ccc21 | 606 | 5.7% (inactive) | 9.7% (inactive) | 95.8 | -144% (inactive) | 158 | -0.439 (inactive) | 7.6e-05 (inactive) | 0.00524 (inactive) | 19.2% (inactive) | 21.5% (inactive) |
| CN(CC(=O)Nc1ccncc1)S(=O)(=O)c1ccccc1 | 351 | 4.9% (inactive) | 11.1% (inactive) | 108 | -141% (inactive) | 148 | -0.432 (inactive) | -7.6e-05 (inactive) | 0.00615 (inactive) | 14.3% (inactive) | 2.23% (inactive) |
| CCN(CC)c1ccc(CNc2ccc(Br)cn2)cc1 | 388 | -2.4% (inactive) | -13.8% (inactive) | 101 | -74.6% (inactive) | 122 | -0.546 (inactive) | -0.000144 (inactive) | 0.00212 (inactive) | -41.1% (inactive) | -92.7% (inactive) |
| COc1ccc(/C(O)=C2/C(=O)C(=O)N(CC3CCCO3)C2c2cccc(OC)c2)cc1 (stereo not drawn) | 717 | 3.9% (inactive) | -15.3% (inactive) | 118 | 36.2% (inactive) | 97.6 | -0.429 (inactive) | -3.2e-05 (inactive) | 0.00604 (inactive) | 14.7% (inactive) | 21.1% (inactive) |
| O=C(Nc1ccncc1)c1cncc(Br)c1 | 718 | -3% (inactive) | -6.3% (inactive) | 98 | -153% (inactive) | 114 | -0.243 (inactive) | -9.4e-06 (inactive) | 0.00626 (inactive) | 1.8% (inactive) | 0.632% (inactive) |
| O=C(COC(=O)c1ccc(NS(=O)(=O)c2ccc3c(c2)OCCO3)cc1)NCC1CCCO1 (stereo not drawn) | 424 | -18.3% (inactive) | 11.2% (inactive) | 69.5 | 1.1% (inactive) | 100 | -0.555 (inactive) | -3.4e-05 (inactive) | 0.00638 (inactive) | 4.88% (inactive) | 19.1% (inactive) |
| O=C(Cn1nc(-c2ccc(Cl)cc2)ccc1=O)NCCCN1CCN(Cc2ccccc2)CC1 | 518 | 10.6% (inactive) | -12.5% (inactive) | 97.4 | -351% (inactive) | 135 | -0.585 (inactive) | 3e-05 (inactive) | 0.00673 (inactive) | -9.82% (inactive) | -23.5% (inactive) |
| Cc1cccc(-c2noc(CCC(=O)Nc3ccccc3)n2)c1 | 430 | 9.5% (inactive) | 7.6% (inactive) | 92.6 | 68.5% (inactive) | 140 | -0.289 (inactive) | -2.3e-05 (inactive) | 0.00559 (inactive) | -7.26% (inactive) | -4.8% (inactive) |
| CCn1cc(C(=O)N2CCN(C(=O)c3ccco3)CC2)c2cc(OC)c(OC)cc2c1=O | 235 | -2.3% (inactive) | -10% (inactive) | 105 | -55.5% (inactive) | 121 | -0.515 (inactive) | 8.7e-05 (inactive) | 0.00709 (inactive) | 13.9% (inactive) | 15.4% (inactive) |
| CSc1nnc2c3ccccc3n(Cc3ccccc3)c2n1 | 295 | -0.5% (inactive) | 3.5% (inactive) | 92.5 | 30.6% (inactive) | 86.1 | -0.45 (inactive) | -4.8e-05 (inactive) | 0.00511 (inactive) | 19.7% (inactive) | 17% (inactive) |
| Clc1ccc(SCCCCn2ccnc2)cc1 | 289 | -10.4% (inactive) | 0.8% (inactive) | 101 | -114% (inactive) | 115 | -0.306 (inactive) | -1.2e-05 (inactive) | 0.00775 (inactive) | -17.8% (inactive) | -10.6% (inactive) |
| CC(C(=O)N1c2ccc(F)cc2CCC1C)N1C(=O)c2ccccc2C1=O (stereo not drawn) | 490 | 5% (inactive) | 1.1% (inactive) | 118 | -158% (inactive) | 138 | -0.452 (inactive) | -4.6e-05 (inactive) | 0.00501 (inactive) | 10.8% (inactive) | 11.7% (inactive) |
| CCOc1ccccc1N1C(=O)CC(Sc2ncccc2C(=O)O)C1=O (stereo not drawn) | 890 | -0.7% (inactive) | -13.3% (inactive) | 105 | -111% (inactive) | 136 | -0.46 (inactive) | -8.3e-07 (inactive) | 0.00417 (inactive) | 12.2% (inactive) | 13.4% (inactive) |

Reference: PubChem BioAssay
